ChEMBL document CHEMBL1221183, “Chemical modulation of receptor signaling inhibits regenerative angiogenesis in adult zebrafish” (Nat Chem Biol, 2006)
Activity calls are given as the source filed them. The calls are words filed in the database; no cut-off is given here.

Experiments:
[1] = target: Vascular endothelial growth factor receptor 2 (Danio rerio) (UniProt Q5GIT4); assay: Inhibition of VEGFR2-mediated regenerative angiogenesis in adult zebrafish tail fin vessel at 100 to 500 nM after 3 days by microscopy
Chain of Vascular endothelial growth factor receptor 2 (Danio rerio) (Q5GIT4 whole entry, the tested form may be a part): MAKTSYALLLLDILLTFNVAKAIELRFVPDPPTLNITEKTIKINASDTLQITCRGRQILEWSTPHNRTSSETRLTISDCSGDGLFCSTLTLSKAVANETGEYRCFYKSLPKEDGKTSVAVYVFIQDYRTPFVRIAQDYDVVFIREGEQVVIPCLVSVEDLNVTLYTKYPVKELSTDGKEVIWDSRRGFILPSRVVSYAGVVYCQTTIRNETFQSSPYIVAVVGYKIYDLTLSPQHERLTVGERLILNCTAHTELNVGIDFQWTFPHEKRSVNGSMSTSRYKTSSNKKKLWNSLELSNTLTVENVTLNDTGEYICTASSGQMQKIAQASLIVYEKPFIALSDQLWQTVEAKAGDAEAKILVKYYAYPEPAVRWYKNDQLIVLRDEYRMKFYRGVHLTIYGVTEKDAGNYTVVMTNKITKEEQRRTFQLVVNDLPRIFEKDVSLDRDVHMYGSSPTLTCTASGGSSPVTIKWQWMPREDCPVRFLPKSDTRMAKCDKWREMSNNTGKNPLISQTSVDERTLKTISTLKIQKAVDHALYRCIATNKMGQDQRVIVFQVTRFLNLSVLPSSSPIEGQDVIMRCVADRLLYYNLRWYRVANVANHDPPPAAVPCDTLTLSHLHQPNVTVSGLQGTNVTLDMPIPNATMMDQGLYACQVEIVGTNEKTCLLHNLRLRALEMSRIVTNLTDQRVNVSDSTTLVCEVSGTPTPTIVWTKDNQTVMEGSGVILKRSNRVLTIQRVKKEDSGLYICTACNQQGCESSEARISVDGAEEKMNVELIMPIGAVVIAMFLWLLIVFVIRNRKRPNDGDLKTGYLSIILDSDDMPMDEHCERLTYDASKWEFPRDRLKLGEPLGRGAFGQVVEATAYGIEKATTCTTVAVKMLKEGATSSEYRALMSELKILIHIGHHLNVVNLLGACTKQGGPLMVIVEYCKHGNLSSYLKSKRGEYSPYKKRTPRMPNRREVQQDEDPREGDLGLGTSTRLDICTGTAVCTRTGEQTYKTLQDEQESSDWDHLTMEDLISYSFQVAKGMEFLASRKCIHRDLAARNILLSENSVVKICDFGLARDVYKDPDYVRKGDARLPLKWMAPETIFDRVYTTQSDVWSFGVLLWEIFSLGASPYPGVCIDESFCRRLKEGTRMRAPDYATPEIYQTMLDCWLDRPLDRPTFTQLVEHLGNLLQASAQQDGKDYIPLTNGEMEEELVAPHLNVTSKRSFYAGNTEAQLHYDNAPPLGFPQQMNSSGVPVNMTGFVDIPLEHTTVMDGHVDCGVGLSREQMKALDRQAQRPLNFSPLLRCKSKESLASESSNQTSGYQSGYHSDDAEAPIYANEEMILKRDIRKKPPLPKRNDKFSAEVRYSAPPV
Method in brief: (§1)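 Adult fins cut at mid-fin level; fish kept in fish water with inhibitor (DMSO stock, final DMSO <0.1%) at 31-33 °C, up to six fish per liter, for 3 dpa. Tg(fli1:EGFP)y1 endothelial signal imaged by fluorescence microscopy, with perfusion shown by intracardiac angiography in the same fish.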

[2] = target: Vascular endothelial growth factor receptor 2 (Danio rerio) (UniProt Q5GIT4); assay: Inhibition of VEGFR2-mediated regenerative angiogenesis in adult zebrafish tail fin vessel at 500 to 1000 nM after 3 days by microscopy; format: tissue-based
[3] = target: Vascular endothelial growth factor receptor 2 (Danio rerio) (UniProt Q5GIT4); assay: Mild inhibition of VEGFR2-mediated regenerative angiogenesis in adult zebrafish tail fin vessel at 100 to 500 nM after 3 days by microscopy; method in brief: as §1
[4] = target: Vascular endothelial growth factor receptor 2 (Danio rerio) (UniProt Q5GIT4); assay: Inhibition of VEGFR2-mediated regenerative angiogenesis in adult zebrafish tail fin vessel at 500 to 1000 nM after 3 days by microscopy
[5] = target: Vascular endothelial growth factor receptor 2 (Danio rerio) (UniProt Q5GIT4); assay: Inhibition of VEGFR2-mediated regenerative angiogenesis in adult zebrafish tail fin vessel harboring hypomorphic mutation in grlm145 gene assessed as vascularization of newly generated tissues at 100 nM measured on day 3 post treatment by angiography; format: tissue-based; design: scale not given: the % may be the effect or the level left
Method in brief: (§2)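 Fins of wild-type or mutant adults cut at mid-fin level, then kept 3 dpa in fish water or 100 nM PTK787 at 31-33 °C. Perfusion shown by intracardiac injection of fluorescent lectin or 70-kDa dextran (5 mg ml-1 in Danieau's, pH 7.6). Tissue regrowth and vessel regeneration measured for each fish and given as percentage of vascularization; ANOVA with Tukey tests.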

[6] = target: Vascular endothelial growth factor receptor 2 (Danio rerio) (UniProt Q5GIT4); assay: Partial inhibition of VEGFR2-mediated regenerative angiogenesis in adult zebrafish tail fin vessel at 100 nM after 3 days by microscopy; method in brief: as §1
[7] = target: Vascular endothelial growth factor receptor 2 (Danio rerio) (UniProt Q5GIT4); assay: Complete inhibition of VEGFR2-mediated regenerative angiogenesis in adult zebrafish tail fin vessel at 500 nM after 3 days by microscopy; method in brief: as §1
[8] = target: Vascular endothelial growth factor receptor 2 (Danio rerio) (UniProt Q5GIT4); assay: Inhibition of VEGFR2-mediated regenerative angiogenesis in adult zebrafish tail fin distal vessel at 500 nM treated for 3 days post 5 days of amputation period measured on day 5 by angiography
Method in brief: (§3)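 Amputated adult Tg(fli1:EGFP)y1 fins recovered at 31-33 °C in fish water or 500 nM inhibitor (final DMSO <0.1%); in washout runs the drug was removed at 3 dpa. The same fish were imaged over several days.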

[9] = target: Vascular endothelial growth factor receptor 2 (Danio rerio) (UniProt Q5GIT4); assay: Inhibition of VEGFR2-mediated regenerative angiogenesis in adult zebrafish tail fin proximal vessel at 500 nM treated for 3 days post 5 days of amputation period measured on day 5 by angiography; method in brief: as §3
[10] = target: Vascular endothelial growth factor receptor 2 (Danio rerio) (UniProt Q5GIT4); assay: Inhibition of VEGFR2-mediated regenerative angiogenesis in adult zebrafish tail fin distal vessel at 500 nM treated for 3 days post 5 days of amputation period measured on day 8 by angiography; method in brief: as §3
[11] = target: Vascular endothelial growth factor receptor 2 (Danio rerio) (UniProt Q5GIT4); assay: Inhibition of VEGFR2-mediated regenerative angiogenesis in adult zebrafish tail fin proximal vessel at 500 nM treated for 3 days post 5 days of amputation period measured on day 8 by angiography; method in brief: as §3
[12] = target: Vascular endothelial growth factor receptor 2 (Danio rerio) (UniProt Q5GIT4); assay: Inhibition of VEGFR2-mediated regenerative angiogenesis in adult zebrafish tail fin assessed as amount of tissue regeneration at 500 nM measured on day 7 post treatment by angiography; format: tissue-based; method in brief: as §3
[13] = target: Vascular endothelial growth factor receptor 2 (Danio rerio) (UniProt Q5GIT4); assay: Inhibition of VEGFR2-mediated regenerative angiogenesis in adult zebrafish tail fin assessed as amount of tissue regeneration at 500 nM measured on day 14 post treatment by angiography; format: tissue-based; method in brief: as §3
[14] = target: Vascular endothelial growth factor receptor 2 (Danio rerio) (UniProt Q5GIT4); assay: Inhibition of VEGFR2-mediated regenerative angiogenesis in adult zebrafish tail fin at 500 nM treated for 3 days measured after 4 days of drug washout by angiography; method in brief: as §3
[15] = target: Vascular endothelial growth factor receptor 2 (Danio rerio) (UniProt Q5GIT4); assay: Inhibition of VEGFR2-mediated regenerative angiogenesis in adult zebrafish tail fin assessed as reduction of plexus formation at 500 nM treated for 3 days measured after 4 days of drug washout by angiography; method in brief: as §3
[16] = target: Vascular endothelial growth factor receptor 2 (Danio rerio) (UniProt Q5GIT4); assay: Inhibition of VEGFR2-mediated regenerative angiogenesis in adult zebrafish tail fin assessed as decrease in tissue regeneration at 500 nM after 5 days by angiography; format: tissue-based; method in brief: as §3
[17] = target: Vascular endothelial growth factor receptor 2 (Danio rerio) (UniProt Q5GIT4); assay: Effect on VEGFR2-mediated axonal outgrowth in adult zebrafish tail fin at 500 nM after 5 days by zn-12 staining-based immunohistochemistry
Method in brief: (§4)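 Fins fixed overnight at 4 °C in Dent's fixative, dehydrated in a methanol series, re-fixed in 4% paraformaldehyde for 2-24 h, then permeabilized in acetone at -20 °C for 20 min and blocked 1 h at 37 °C. Primary antibody zn-12, zns-5 or B-4 (smooth muscle actin) at 1:50-1:200 overnight at 4 °C; Cy2/Cy3 secondary at 1:200.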

[18] = target: Vascular endothelial growth factor receptor 2 (Danio rerio) (UniProt Q5GIT4); assay: Effect on VEGFR2-mediated bone tissue regeneration in adult zebrafish tail fin at 500 nM after 5 days by zns-5 staining-based immunohistochemistry; method in brief: as §4
[19] = target: Vascular endothelial growth factor receptor 2 (Danio rerio) (UniProt Q5GIT4); assay: Inhibition of VEGFR2-mediated regenerative angiogenesis in adult zebrafish tail fin assessed disruption of actin filament at 500 nM measured after 1 week or recovery post amputation by immunohistochemistry
[20] = target: Vascular endothelial growth factor receptor 2 (Danio rerio) (UniProt Q5GIT4); assay: Inhibition of VEGFR2-mediated regenerative angiogenesis in adult zebrafish tail fin assessed disruption of actin filament at 500 nM after 14 days by immunohistochemistry
[21] = target: Vascular endothelial growth factor receptor 2 (Danio rerio) (UniProt Q5GIT4); assay: Inhibition of VEGFR2-mediated regenerative angiogenesis in wild type adult zebrafish tail fin vessel assessed as vascularization of newly generated tissues at 100 nM measured on day 3 post treatment by angiography; format: tissue-based; design: scale not given: the % may be the effect or the level left; method in brief: as §2
[22] = target: Vascular endothelial growth factor receptor 2 (Danio rerio) (UniProt Q5GIT4); assay: Inhibition of VEGFR2-mediated regenerative angiogenesis in PLCgamma1y10 gene-deficient adult zebrafish tail fin vessel assessed as vascularization of newly generated tissues at 100 nM measured on day 3 post treatment by angiography; format: tissue-based; design: scale not given: the % may be the effect or the level left; method in brief: as §2
[23] = target: Vascular endothelial growth factor receptor 2 (Danio rerio) (UniProt Q5GIT4); assay: Inhibition of VEGFR2-mediated regenerative angiogenesis in clom39-positive heterozygous adult zebrafish tail fin vessel assessed as vascularization of newly generated tissues at 100 nM measured on day 3 post treatment by angiography; format: tissue-based; design: scale not given: the % may be the effect or the level left; method in brief: as §2
[24] = species on record: Danio rerio; assay: Decrease in VEGFR2 gene expression in adult zebrafish tail fin at 500 nM after 3 days by real-time PCR analysis
[25] = species on record: Danio rerio; assay: Decrease in VEGFR2 gene expression in adult zebrafish tail fin at 500 nM up to 2 days by in-situ hybridization assay
[26] = target: Vascular endothelial growth factor receptor 2 (Danio rerio) (UniProt Q5GIT4); assay: Inhibition of VEGFR2-mediated VEGFA mRNA expression in adult zebrafish tail fin at 500 nM after 1.5 days by in-situ hybridization assay
[27] = species on record: Danio rerio; assay: Decrease in FGFR1 mRNA expression in adult zebrafish tail fin at 500 nM measured on day 2 post treatment by in-situ hybridization assay
[28] = target: Vascular endothelial growth factor receptor 2 (Danio rerio) (UniProt Q5GIT4); assay: Inhibition of VEGFR2-mediated shh mRNA expression in adult zebrafish tail fin at 500 nM measured on day 2 post treatment by in-situ hybridization assay
[29] = target: Vascular endothelial growth factor receptor 2 (Danio rerio) (UniProt Q5GIT4); assay: Inhibition of VEGFR2-mediated msxb mRNA expression in adult zebrafish tail fin at 500 nM measured on day 2 post treatment by in-situ hybridization assay
[30] = species on record: Danio rerio; assay: Decrease in VEGFR2 gene expression in adult zebrafish tail fin at 500 nM treated for 3 days measured on day 4 following drug washout by real-time PCR analysis
[31] = species on record: Danio rerio; assay: Decrease in VEGFR2 gene expression in adult zebrafish tail fin at 500 nM treated for 3 days measured on day 5 following drug washout by real-time PCR analysis
[32] = species on record: Danio rerio; assay: Effect on ephrinB2a mRNA expression in adult zebrafish tail fin at 500 nM treated for 3 days measured on day 5 following drug washout by real-time PCR analysis
[33] = species on record: Danio rerio; assay: Effect on semaphorin3aa mRNA expression in adult zebrafish tail fin at 500 nM treated for 3 days measured on day 5 following drug washout by real-time PCR analysis
[34] = target: Vascular endothelial growth factor receptor 2 (Danio rerio) (UniProt Q5GIT4); assay: Effect on VEGFR2-mediated VEGFA mRNA expression in adult zebrafish tail fin at 500 nM treated for 3 days measured on day 5 following drug washout by real-time PCR analysis

O=C(Nc1cccc(C(F)(F)F)c1)c1ccccc1NCc1ccncc1
inhibition [1]: Active

Cc1cc(C)c(/C=C2\C(=O)Nc3ccccc32)[nH]1
inhibition [2]: inactive

CCN(CC)CCNC(=O)c1c(C)[nH]c(/C=C2\C(=O)Nc3ccc(Cl)cc32)c1C
inhibition [3]: Active | inhibition [4]: Active

Clc1ccc(Nc2nnc(Cc3ccncc3)c3ccccc23)cc1
Activity [5]: 30% | inhibition [6]: Active | inhibition [7]: Active | inhibition [8]: Active | inhibition [9]: inactive | inhibition [10]: Active | inhibition [11]: inactive | regenerated tissue length [12]: 800 µm | regenerated tissue length [13]: 800 µm | inhibition [14]: inactive | inhibition [15]: Active | inhibition [16]: Active | Activity [17]: inactive | Activity [18]: inactive | inhibition [19]: Active | inhibition [20]: inactive | Activity [21]: 50% | Activity [22]: 30% | Activity [23]: 50% | inhibition [24]: Active | inhibition [25]: Active | inhibition [26]: inactive | inhibition [27]: inactive | inhibition [4]: Active | inhibition [28]: inactive | inhibition [29]: inactive | inhibition [30]: inactive | inhibition [31]: inactive | Activity [32]: inactive | Activity [33]: inactive | Activity [34]: inactive
